Columns and labels:
[1] = target: T1, Pancreatic alpha-amylase (Sus scrofa) (UniProt P00690); experiment: Inhibition pig alpha-amylase at 50 to 300 ug/ml pretreated for 30 mins followed by addition of 1% starch for 10 mins by spectrometer
T1 sequence (whole entry): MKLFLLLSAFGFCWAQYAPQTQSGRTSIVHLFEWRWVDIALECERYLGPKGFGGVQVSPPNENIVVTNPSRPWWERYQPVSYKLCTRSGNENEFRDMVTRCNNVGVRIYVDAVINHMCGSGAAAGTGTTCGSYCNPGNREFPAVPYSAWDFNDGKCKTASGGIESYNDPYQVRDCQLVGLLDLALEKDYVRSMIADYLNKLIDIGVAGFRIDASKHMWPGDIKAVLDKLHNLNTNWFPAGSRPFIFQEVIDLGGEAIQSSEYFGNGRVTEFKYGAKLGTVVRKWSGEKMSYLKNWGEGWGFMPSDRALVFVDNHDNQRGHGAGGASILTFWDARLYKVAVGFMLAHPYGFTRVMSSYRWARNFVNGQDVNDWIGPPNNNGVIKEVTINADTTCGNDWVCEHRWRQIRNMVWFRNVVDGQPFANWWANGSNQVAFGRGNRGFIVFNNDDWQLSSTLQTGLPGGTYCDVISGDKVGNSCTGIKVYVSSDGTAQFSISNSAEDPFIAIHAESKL
In short: (§1)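 PBS containing 1% starch was then added for 10 min at 37°C. The reaction was stopped with DNSA in a boiling bath for 10 min, and OD was read at 540 nm against a 0.2% maltose reference. Acarbose was the positive control. Runs were in triplicate with SD, giving % inhibition relative to an uninhibited control.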

[2] = target: T1, Pancreatic alpha-amylase (Sus scrofa); details: 100 mg/ml
[3] = target: T1, Pancreatic alpha-amylase (Sus scrofa); experiment: Inhibition pig alpha-amylase at 300 ug/ml pretreated for 30 mins followed by addition of 1% starch for 10 mins by spectrometer
In short: as §1, with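 “Porcine pancreatic α-amylase (1.28 mg in 25 ml PBS) was preincubated with compounds in methanol (50, 150 or 300 µg/ml) at 37°C for 30 min. PBS” for “PBS”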

SMILES	inhibition [1] [%]	also measured
CCOC(=O)C1=C(C)NC(=O)NC1c1ccc2c(c1)OCO2 (configuration not stated)	0	
CCOC(=O)C1=C(C)NC(=O)NC1c1ccc([N+](=O)[O-])cc1 (configuration not stated)	0	
CCOC(=O)C1=C(C)NC(=O)NC1c1ccccc1 (configuration not stated)	0	
CCOC(=O)C1=C(C)NC(=S)N[C@H]1c1cccc(O)c1	0	
CCOC(=O)C1=C(C)NC(=O)NC1c1ccc(F)cc1 (configuration not stated)	63.8	
C[C@H]1O[C@H](O[C@H]2[C@H](O)[C@@H](O)[C@@H](O[C@H]3[C@H](O)[C@@H](O)C(O)O[C@@H]3CO)O[C@@H]2CO)[C@H](O)[C@@H](O)[C@@H]1N[C@H]1C=C(CO)[C@@H](O)[C@H](O)[C@H]1O (some centres not stated)		inhibition [2]: 100%
CCOC(=O)C1=C(C)NC(=S)NC1c1ccccc1 (configuration not stated)		inhibition [3]: 97.2%
CCOC(=O)C1=C(C)NC(=O)NC1c1cccc([N+](=O)[O-])c1 (configuration not stated)	26.5	
CCOC(=O)C1=C(C)NC(=O)NC1c1ccccc1F (configuration not stated)	0	

Second part, led by results:

inhibition [1] [%]	SMILES	also measured
66.5	CCOC(=O)C1=C(C)NC(=S)NC1c1ccc(OC)cc1 (configuration not stated)	
0	CCOC(=O)C1=C(C)NC(=S)NC1c1cccc(OC)c1 (configuration not stated)	
0	CCOC(=O)C1=C(C)NC(=O)NC1c1ccc(OC)cc1 (configuration not stated)	

From ChEMBL document CHEMBL3286173, “Graphite catalyzed solvent free synthesis of dihydropyrimidin-2(1H)-ones/thiones and their antidiabetic activity” (Bioorg Med Chem Lett, 2014)
